# Experiments:
# male BALB/c mice [1] = test: Elevated Platform test; assay type: in vivo; settings: IP; Lorazepam 0.05 mg/kg, AVN-101 0.2 mg/kg; initial 2 min
# BALB/c mice [2] = test: Open Field test; assay type: in vivo; settings: IP; Lorazepam 0.05 mg/kg, AVN-101 0.2 mg/kg
# In short: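 Male BALB/c mice received lorazepam 30 min or test compound 5 min before testing; controls received saline, with at least 8 per group. Time in the central zone was recorded during a 10-min exploration. Comparison with the control group used ANOVA with Fisher LSD.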
# Monkeys (Macaca mulatta) = test: Q-T interval, monkeys; assay type: in vivo; settings: 15 mg/kg IV
# male BALB/c mice [3] = test: Elevated Plus-Maze; assay type: in vivo; settings: IP, Buspirone 5 mg/kg; for locomotion (total number of arm visits): M1 5 or 20 mg/kg, M2 1 and 5 mg/kg; for anxiolytic effect (open/closed arm time and visits, defecations): M2 0.05, 0.5, 1.0, 5.0 mg/kg
# In short: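 Elevated plus-maze in mice. Read-outs were open/closed arm time ratio, open/closed visit ratio, defecations and total visits. Each treated group was compared with the placebo group by Student t-test.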
# Pharmacokinetics in dogs = assay type: in vivo, dogs (Beagle); settings: for AUC0 - >∞ / Cmax / T1/2 / Tmax: label = substance analyzed
# 5-HT7 receptor [4] = molecular target: T1, 5-HT7 receptor (Homo sapiens, UniProt P34969); test: Radioligand binding competition, 5-HT7
# T1 sequence (P34969 whole entry): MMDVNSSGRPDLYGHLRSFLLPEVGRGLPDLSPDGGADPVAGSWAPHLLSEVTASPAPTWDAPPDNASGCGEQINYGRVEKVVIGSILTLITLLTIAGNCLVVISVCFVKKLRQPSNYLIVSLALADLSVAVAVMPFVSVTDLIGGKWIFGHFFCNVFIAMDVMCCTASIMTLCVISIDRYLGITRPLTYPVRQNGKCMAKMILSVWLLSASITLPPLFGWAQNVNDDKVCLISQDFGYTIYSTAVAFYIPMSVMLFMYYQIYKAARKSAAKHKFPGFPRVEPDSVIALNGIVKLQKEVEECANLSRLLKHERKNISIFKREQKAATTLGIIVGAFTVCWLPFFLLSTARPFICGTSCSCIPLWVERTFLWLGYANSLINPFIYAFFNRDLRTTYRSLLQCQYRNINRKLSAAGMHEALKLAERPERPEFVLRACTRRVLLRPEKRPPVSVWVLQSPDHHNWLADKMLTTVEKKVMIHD
# Adrenergic α2A = Adrenergic α2A (Homo sapiens, UniProt P08913); test: Radioligand competition, adrenergic α2A; assay type: binding
# Sequence of Adrenergic α2A (P08913 whole entry): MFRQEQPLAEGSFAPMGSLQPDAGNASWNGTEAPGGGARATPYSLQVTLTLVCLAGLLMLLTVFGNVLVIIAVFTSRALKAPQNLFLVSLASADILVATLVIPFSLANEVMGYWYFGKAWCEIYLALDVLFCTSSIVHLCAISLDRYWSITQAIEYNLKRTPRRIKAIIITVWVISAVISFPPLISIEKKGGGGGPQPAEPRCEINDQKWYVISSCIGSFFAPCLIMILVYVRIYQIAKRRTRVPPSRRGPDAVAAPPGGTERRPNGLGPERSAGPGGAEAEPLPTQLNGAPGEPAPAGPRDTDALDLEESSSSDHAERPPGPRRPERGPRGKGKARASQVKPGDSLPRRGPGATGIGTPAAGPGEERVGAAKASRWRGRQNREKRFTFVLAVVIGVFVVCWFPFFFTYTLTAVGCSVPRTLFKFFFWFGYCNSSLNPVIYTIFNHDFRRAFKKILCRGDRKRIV
# 5-HT2A receptor [5] = molecular target: T2, 5-HT2A receptor (Homo sapiens, UniProt P28223); test: Radioligand binding competition, 5-HT2A
# T2 sequence (P28223 whole entry): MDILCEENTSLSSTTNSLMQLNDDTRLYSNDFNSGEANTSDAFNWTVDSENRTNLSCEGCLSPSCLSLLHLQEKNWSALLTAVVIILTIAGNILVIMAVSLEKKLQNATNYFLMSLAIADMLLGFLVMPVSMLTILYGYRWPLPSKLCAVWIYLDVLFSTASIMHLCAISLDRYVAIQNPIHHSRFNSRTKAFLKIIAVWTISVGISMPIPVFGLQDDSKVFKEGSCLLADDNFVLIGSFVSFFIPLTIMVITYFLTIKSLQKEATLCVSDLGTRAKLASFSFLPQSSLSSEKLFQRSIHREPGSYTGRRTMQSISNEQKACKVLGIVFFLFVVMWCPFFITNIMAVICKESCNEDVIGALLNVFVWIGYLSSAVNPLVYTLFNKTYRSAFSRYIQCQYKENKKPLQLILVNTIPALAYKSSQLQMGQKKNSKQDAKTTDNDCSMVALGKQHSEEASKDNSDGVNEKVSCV
# 5-HT6 receptor = 5-HT6 receptor (Homo sapiens, UniProt P50406); test: Radioligand binding competition, 5-HT6
# Sequence of 5-HT6 receptor (P50406 whole entry): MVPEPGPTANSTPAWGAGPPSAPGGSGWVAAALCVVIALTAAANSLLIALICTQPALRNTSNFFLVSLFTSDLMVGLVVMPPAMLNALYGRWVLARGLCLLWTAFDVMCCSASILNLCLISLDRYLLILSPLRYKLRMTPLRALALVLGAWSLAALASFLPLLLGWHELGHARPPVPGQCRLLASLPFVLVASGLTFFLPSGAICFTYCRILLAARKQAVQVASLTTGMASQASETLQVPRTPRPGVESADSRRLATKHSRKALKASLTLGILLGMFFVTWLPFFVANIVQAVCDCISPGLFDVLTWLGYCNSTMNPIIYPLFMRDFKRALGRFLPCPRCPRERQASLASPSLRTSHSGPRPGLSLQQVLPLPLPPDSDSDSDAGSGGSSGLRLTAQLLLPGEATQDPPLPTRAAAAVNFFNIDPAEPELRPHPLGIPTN
# histamine H2 receptor = histamine H2 receptor (Homo sapiens, UniProt P25021); test: Radioligand binding competition, histamine H2
# Sequence of histamine H2 receptor (P25021 whole entry): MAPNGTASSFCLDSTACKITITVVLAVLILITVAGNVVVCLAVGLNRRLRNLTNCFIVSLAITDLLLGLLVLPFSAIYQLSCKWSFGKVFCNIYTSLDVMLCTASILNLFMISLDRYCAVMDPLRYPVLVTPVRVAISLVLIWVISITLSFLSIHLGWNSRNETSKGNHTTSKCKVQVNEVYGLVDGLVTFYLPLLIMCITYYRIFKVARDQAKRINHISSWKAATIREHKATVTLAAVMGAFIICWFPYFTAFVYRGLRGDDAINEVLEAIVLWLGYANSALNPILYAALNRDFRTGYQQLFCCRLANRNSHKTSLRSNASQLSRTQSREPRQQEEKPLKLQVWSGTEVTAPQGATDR
# 5-HT2C receptor [6] = molecular target: T3, 5-HT2C receptor (Homo sapiens, UniProt P28335); test: Radioligand binding competition, 5-HT2C
# T3 sequence (P28335 33-458): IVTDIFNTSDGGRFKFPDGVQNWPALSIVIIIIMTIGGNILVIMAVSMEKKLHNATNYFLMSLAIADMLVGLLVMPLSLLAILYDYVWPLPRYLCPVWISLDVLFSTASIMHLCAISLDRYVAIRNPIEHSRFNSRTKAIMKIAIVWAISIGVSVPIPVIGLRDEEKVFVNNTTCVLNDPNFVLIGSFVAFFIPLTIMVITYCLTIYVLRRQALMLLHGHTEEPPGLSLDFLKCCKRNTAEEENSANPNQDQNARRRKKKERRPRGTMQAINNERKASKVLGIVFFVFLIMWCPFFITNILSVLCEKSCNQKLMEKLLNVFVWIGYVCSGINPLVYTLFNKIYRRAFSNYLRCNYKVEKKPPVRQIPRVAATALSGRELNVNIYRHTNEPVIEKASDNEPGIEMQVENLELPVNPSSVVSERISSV
# histamine H1 receptor = histamine H1 receptor (Homo sapiens, UniProt P35367); test: Radioligand binding competition, histamine H1
# Sequence of histamine H1 receptor (P35367 whole entry, species assumed): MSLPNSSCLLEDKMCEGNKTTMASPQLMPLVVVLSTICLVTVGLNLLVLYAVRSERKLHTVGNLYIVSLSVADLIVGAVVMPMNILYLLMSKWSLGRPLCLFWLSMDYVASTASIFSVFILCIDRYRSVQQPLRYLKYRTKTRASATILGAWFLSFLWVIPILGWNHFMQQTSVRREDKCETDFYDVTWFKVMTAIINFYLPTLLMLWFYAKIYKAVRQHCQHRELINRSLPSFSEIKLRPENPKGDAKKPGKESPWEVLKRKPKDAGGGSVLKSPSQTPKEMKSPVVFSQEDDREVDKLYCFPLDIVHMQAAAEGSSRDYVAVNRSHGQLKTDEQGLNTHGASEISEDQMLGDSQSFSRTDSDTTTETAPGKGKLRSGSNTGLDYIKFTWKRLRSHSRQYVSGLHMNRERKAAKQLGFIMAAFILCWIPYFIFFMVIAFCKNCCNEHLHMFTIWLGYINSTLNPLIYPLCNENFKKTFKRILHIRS
# 5-HT3 receptor = 5-HT3 receptor (Homo sapiens, UniProt P46098); test: Target panel binding, 5-HT3
# Sequence of 5-HT3 receptor (P46098 24-478): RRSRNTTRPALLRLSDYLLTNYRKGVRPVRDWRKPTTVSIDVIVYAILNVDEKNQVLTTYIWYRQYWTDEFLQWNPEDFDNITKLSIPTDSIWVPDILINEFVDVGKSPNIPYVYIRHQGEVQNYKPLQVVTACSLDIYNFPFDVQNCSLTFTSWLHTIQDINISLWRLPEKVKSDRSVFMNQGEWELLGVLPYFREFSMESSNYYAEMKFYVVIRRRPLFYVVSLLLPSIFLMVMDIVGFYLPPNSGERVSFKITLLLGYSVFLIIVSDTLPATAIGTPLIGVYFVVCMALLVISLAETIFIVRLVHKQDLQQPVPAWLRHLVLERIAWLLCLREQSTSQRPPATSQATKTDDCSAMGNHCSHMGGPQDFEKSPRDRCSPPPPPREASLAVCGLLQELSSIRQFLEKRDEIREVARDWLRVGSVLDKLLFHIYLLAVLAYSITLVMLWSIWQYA
# 5-HT4 receptor = 5-HT4 receptor (Homo sapiens, UniProt Q13639); test: Target panel binding, 5-HT4
# hERG potassium channel = hERG potassium channel (Homo sapiens, UniProt Q12809); test: hERG single cell patch clamp in HEK cells; settings: potassium currents, patch clamp
# Sequence of hERG potassium channel (Q12809 whole entry): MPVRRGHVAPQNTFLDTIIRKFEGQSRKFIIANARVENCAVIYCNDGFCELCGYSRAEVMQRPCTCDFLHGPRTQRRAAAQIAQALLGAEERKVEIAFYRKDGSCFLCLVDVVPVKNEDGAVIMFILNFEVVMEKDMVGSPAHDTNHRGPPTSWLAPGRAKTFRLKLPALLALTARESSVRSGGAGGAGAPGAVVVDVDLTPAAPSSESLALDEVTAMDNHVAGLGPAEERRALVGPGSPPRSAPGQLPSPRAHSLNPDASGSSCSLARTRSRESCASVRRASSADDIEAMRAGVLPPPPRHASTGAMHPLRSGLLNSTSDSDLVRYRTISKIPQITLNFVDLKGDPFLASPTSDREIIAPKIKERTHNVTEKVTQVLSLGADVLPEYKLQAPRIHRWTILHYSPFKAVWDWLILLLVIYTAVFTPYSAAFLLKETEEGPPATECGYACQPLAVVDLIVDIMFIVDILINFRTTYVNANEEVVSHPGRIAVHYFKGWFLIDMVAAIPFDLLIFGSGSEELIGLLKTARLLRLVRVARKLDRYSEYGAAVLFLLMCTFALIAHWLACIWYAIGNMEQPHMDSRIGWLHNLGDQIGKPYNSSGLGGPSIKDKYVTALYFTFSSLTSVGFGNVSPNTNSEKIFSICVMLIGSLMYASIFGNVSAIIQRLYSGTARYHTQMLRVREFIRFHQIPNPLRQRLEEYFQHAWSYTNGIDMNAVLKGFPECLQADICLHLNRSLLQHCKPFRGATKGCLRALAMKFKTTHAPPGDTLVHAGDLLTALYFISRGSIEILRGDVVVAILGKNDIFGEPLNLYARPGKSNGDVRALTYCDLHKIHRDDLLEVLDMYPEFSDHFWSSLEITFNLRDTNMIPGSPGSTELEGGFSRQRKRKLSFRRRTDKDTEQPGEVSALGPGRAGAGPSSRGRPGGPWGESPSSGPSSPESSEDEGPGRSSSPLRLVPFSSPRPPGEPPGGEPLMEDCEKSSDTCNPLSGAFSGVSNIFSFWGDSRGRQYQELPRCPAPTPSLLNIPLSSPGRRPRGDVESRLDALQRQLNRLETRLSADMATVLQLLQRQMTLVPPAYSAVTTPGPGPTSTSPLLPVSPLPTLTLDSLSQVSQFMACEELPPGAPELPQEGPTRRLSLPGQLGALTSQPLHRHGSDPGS
# Adrenergic α1A = Adrenergic α1A (Homo sapiens, UniProt P35348); test: Radioligand competition, adrenergic α1A; assay type: binding
# Sequence of Adrenergic α1A (P35348 whole entry): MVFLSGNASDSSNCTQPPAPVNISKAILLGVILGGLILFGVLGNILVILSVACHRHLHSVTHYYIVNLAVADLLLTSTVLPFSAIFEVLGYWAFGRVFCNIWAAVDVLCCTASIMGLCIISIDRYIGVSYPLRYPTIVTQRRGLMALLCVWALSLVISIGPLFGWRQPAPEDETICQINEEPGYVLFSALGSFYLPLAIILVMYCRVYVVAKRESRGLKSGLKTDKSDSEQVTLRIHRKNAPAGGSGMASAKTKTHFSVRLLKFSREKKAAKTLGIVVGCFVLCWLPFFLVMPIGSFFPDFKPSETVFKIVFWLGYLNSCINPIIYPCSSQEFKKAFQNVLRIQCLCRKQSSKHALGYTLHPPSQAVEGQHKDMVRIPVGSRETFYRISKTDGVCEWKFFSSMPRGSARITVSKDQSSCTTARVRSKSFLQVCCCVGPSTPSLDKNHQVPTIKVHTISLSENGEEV
# [7] = Phase I pharmacokinetics, single PO dose; assay type: in vivo, human; settings: for AUC0 - >∞ / Cmax / T1/2: label = substance analyzed, Means ± SD
# male BALB/c mice [8] = test: Novel object recognition, scopolamine-induced; assay type: in vivo; settings: 1.0 mg/kg scopolamine; memantine 10 mg/kg; SB-742457 0.2 or 1.0 mg/kg
# In short: (§1)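 All drugs were dissolved in saline and given IP; control animals received saline vehicle. Each group had at least 8 male BALB/c mice. Read-out was novel object recognition index, reported as mean ± SE.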
# male BALB/c mice [9] = test: Novel object recognition, MK-801-induced; assay type: in vivo; settings: 0.2 mg/kg MK-801; memantine 10 mg/kg; SB-742457 0.2 or 1.0 mg/kg
# In short: as §1
# BALB/c mice [10] = test: Passive avoidance, MK-801-induced amnesia, mice; assay type: in vivo; settings: IP
# femur bone marrow cells = test: Chromosomal aberrations in femur bone marrow cells; assay type: in vivo, mice; settings: 20 mg/kg PO single dose, males
# In short: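 Mice 8–12 weeks old, male and female, were dosed orally with test compound or cyclophosphamide 20 mg/kg. Schedule was single dose with kill at 24 h, or qd for 5 days with kill 6 h after the last dose. Colchicine 4 mg/kg was given orally 2.5 h before decapitation. Femur marrow was put into 0.55% KCl at 37°C for 15 min, then spun. Scoring covered 100 metaphases per animal (500 per group), expressed as % aberrant cells.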
# male BALB/c mice [11] = test: Passive avoidance, scopolamine-induced amnesia, mice; assay type: in vivo; settings: highest dose tested, 1 mg/kg
# 5-HT1B receptor = settings: at 1μM; cited from earlier work
# male BALB/c mice [12] = settings: acute pre-dosing; cited from earlier work
# 5-HT7 receptor [13] = molecular target: T1, 5-HT7 receptor; settings: at 1μM; cited from earlier work
# 5-HT2C receptor [14] = molecular target: T3, 5-HT2C receptor; settings: at 1μM; cited from earlier work
# 5-HT2A receptor [15] = molecular target: T2, 5-HT2A receptor; settings: at 1μM; cited from earlier work
# 5-HT2B receptor = 5-HT2B receptor (Homo sapiens, UniProt P41595); settings: at 1μM; cited from earlier work
# male SHK mice = test: Apomorphine-induced disruption of pre-pulse inhibition; assay type: in vivo; settings: IP; apomorphine 20 mg/kg; Haloperidol 1 mg/kg
# In short: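 Male SHK mice received apomorphine as the pro-psychotic agent to disrupt pre-pulse inhibition. Groups: untreated control, apomorphine alone, haloperidol 1 mg/kg as positive control, and test compound at several doses. Groups were compared with the apomorphine-only group by Student test.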
# BALB/c mice [16] = test: Morris water maze, scopolamine-induced amnesia; assay type: in vivo; settings: IP; AVN-101 0.2 mg/kg; Tacrine 3 mg/kg; donepezil 1 mg/kg; scopolamine 1.5 mg/kg
# In short: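 Scopolamine-induced amnesia model in male BALB/c mice. Read-out was time spent in the quadrant where the escape platform had been during the two preceding training days, reported as mean ± SE.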
# Caco-2 permeability = settings: human
smiles,measurement,setting,value
"O=C1Nc2ccc(Cl)cc2C(c2ccccc2Cl)=NC1O (stereo not shown) [Lorazepam, reference compound]",duration of freezing behavior,male BALB/c mice [1],significantly reduced duration of the freezing behavior
same,time spent in the central area,BALB/c mice [2],significant anxiolytic effect
"CCCCc1oc2ccccc2c1C(=O)c1cc(I)c(OCCN(CC)CC)c(I)c1 [amiodaron, reference compound]",effect on heart rate,Monkeys (Macaca mulatta),no effect on the heart rate
"O=C1CC2(CCCC2)CC(=O)N1CCCCN1CCN(c2ncccn2)CC1 [Buspirone, reference compound]",locomotion (total number of arm visits),male BALB/c mice [3],had no effect on total number of arm visits
same,"anxiolytic effect (open/closed arm time and visits, defecations)",male BALB/c mice [3],clear anxiolytic effects
"Cc1ccc2c(c1)c1c(n2CC(O)c2ccccc2)CCN(C)C1 (stereo not shown) [M1, 2-(2,8-dimethyl-1,2,3,4-tetrahydro-pyrido[[4,3-b]]indol-5-yl)-1-phenyl-ethan-ol]",Fabs,Pharmacokinetics in dogs; M1 PO 5 mg/kg vs IV 1 mg/kg,8.4%
same,AUC0 - >∞,Pharmacokinetics in dogs; after AVN-101 IV 2 mg/kg,264.6 ng·min/mL
same,Cmax,Pharmacokinetics in dogs; after AVN-101 IV 2 mg/kg,5.7 ng/mL
same,T1/2,Pharmacokinetics in dogs; after AVN-101 IV 2 mg/kg,0.857 h
same,Tmax,Pharmacokinetics in dogs; after AVN-101 IV 2 mg/kg,0.083 h
same,AUC0 - >∞,Pharmacokinetics in dogs; after AVN-101 PO 10 mg/kg,"8,995 min×ng/mL"
same,Cmax,Pharmacokinetics in dogs; after AVN-101 PO 10 mg/kg,30.1 ng/mL
same,T1/2,Pharmacokinetics in dogs; after AVN-101 PO 10 mg/kg,2.582 h
same,Tmax,Pharmacokinetics in dogs; after AVN-101 PO 10 mg/kg,1 h
same,AUC0 - >∞,Pharmacokinetics in dogs; after M1 IV 1 mg/kg,"25,894 min×ng/mL"
same,Cmax,Pharmacokinetics in dogs; after M1 IV 1 mg/kg,"4,550 ng/mL"
same,T1/2,Pharmacokinetics in dogs; after M1 IV 1 mg/kg,0.958 h
same,Tmax,Pharmacokinetics in dogs; after M1 IV 1 mg/kg,0.017 h
same,AUC0 - >∞,Pharmacokinetics in dogs; after M1 PO 5 mg/kg,"10,828 min×ng/mL"
same,Cmax,Pharmacokinetics in dogs; after M1 PO 5 mg/kg,43 ng/mL
same,T1/2,Pharmacokinetics in dogs; after M1 PO 5 mg/kg,2.308 h
same,Tmax,Pharmacokinetics in dogs; after M1 PO 5 mg/kg,2 h
same,locomotion (total number of arm visits),male BALB/c mice [3],some reduction in mice locomotor activity
same,"anxiolytic effect (open/closed arm time and visits, defecations)",male BALB/c mice [3],clear anxiolytic effects
same,Ki,5-HT7 receptor [4],7.72 nM
same,lower affinity compared to AVN-101,Adrenergic α2A,3 fold
same,lower affinity compared to AVN-101,5-HT2A receptor [5],2 fold
same,lower affinity compared to AVN-101,5-HT6 receptor,4 fold
same,lower affinity compared to AVN-101,histamine H2 receptor,9 fold
same,lower affinity compared to AVN-101,5-HT2C receptor [6],7 fold
same,Ki,histamine H1 receptor,~48 nM
same,lower affinity compared to AVN-101,histamine H1 receptor,83 fold
same,interaction,5-HT3 receptor,"Neither AVN-101 nor its metabolites, M1 and M2, seem to interact"
same,interaction,5-HT4 receptor,"Neither AVN-101 nor its metabolites, M1 and M2, seem to interact"
same,IC50,hERG potassium channel,1630 nM
same,affinity compared to AVN-101,Adrenergic α1A,practically same affinity
same,AUC0 - >∞,[7]; AVN-101 PO 2 mg,0.22 ± 0.116 ng·h/mL
same,Cmax,[7]; AVN-101 PO 2 mg,0.0561 ± 0.0182 ng/mL
same,T1/2,[7]; AVN-101 PO 2 mg,2.49 ± 1.2 h
same,AUC0 - >∞,[7]; AVN-101 PO 4 mg,0.555 ± 0.297 ng·h/mL
same,Cmax,[7]; AVN-101 PO 4 mg,0.112 ± 0.0381 ng/mL
same,T1/2,[7]; AVN-101 PO 4 mg,2.48 ± 1.27 h
same,AUC0 - >∞,[7]; AVN-101 PO 10 mg,1.41 ± 0.688 ng·h/mL
same,Cmax,[7]; AVN-101 PO 10 mg,0.292 ± 0.176 ng/mL
same,T1/2,[7]; AVN-101 PO 10 mg,2.8 ± 1.71 h
same,AUC0 - >∞,[7]; AVN-101 PO 20 mg,3.1 ± 0.87 ng·h/mL
same,Cmax,[7]; AVN-101 PO 20 mg,0.635 ± 0.311 ng/mL
same,T1/2,[7]; AVN-101 PO 20 mg,3.85 ± 0.56 h
same,Tmax,[7]; after PO AVN-101,around 1 h
CC12CC3CC(C)(C1)CC(N)(C3)C2 [memantine],effect on deficit in novel object recognition,male BALB/c mice [8],not statistically effective
same,effect on deficit in novel object recognition,male BALB/c mice [9],not statistically effective
same,effect on MK-801-induced amnesia,BALB/c mice [10],not active
"O=P1(N(CCCl)CCCl)NCCCO1 (stereo not shown) [cyclophosphomide, reference compound]",Cells with multiple aberrations,femur bone marrow cells,6.2%
same,Total altered metaphases (%),femur bone marrow cells,20.8 ± 1.8%
same,"cells with aberration, Double fragment",femur bone marrow cells,0.4%
same,"cells with aberration, Single fragment",femur bone marrow cells,19.8%
same,"cells with aberration, exchanges",femur bone marrow cells,1.0%
same,"cells with aberration, gaps",femur bone marrow cells,0.2%
O=S(=O)(c1ccccc1)c1cnc2c(N3CCNCC3)cccc2c1 [SB-742457],preventative effect,male BALB/c mice [11],very mild preventative effect
same,IC50,5-HT7 receptor [4],1270 nM
same,radioligand displacement,5-HT1B receptor,86%
same,"effective dose range, scopolamine-induced amnesia passive avoidance",male BALB/c mice [12],0.5 to 4.5 mg/kg
same,binding inhibition,5-HT7 receptor [13],~25%
same,effect on deficit in novel object recognition,male BALB/c mice [8],not statistically effective
same,radioligand displacement,5-HT2C receptor [14],85%
same,effect on deficit in novel object recognition,male BALB/c mice [9],not statistically effective
same,radioligand displacement,5-HT2A receptor [15],91%
same,radioligand displacement,5-HT2B receptor,88%
"O=C(CCCN1CCC(O)(c2ccc(Cl)cc2)CC1)c1ccc(F)cc1 [Haloperidol, reference compound]",effect on apomorphine-induced disruption of PPI,male SHK mice,able to prevent
Nc1c2c(nc3ccccc13)CCCC2 [Tacrine],effect on scopolamine-induced amnesia (time in platform quadrant),BALB/c mice [16],significant prevention
"COC(=O)c1ccccc1-c1c2ccc(=N)cc-2oc2cc(N)ccc12 [Rhodamine123, reference compound]",Papp,Caco-2 permeability,0.6 ± 0.2 ×10⁻⁶ cm/s
same,Papp B→A,Caco-2 permeability,6.8 ± 0.4 ×10⁻⁶ cm/s
COc1cc2c(cc1OC)C(=O)C(CC1CCN(Cc3ccccc3)CC1)C2 (stereo not shown) [donepezil],effect on scopolamine-induced amnesia (time in platform quadrant),BALB/c mice [16],not as effective
